Source: ChEMBL document CHEMBL2417504, “A fundamental relationship between hydrophobic properties and biological activity for the duocarmycin class of DNA-alkylating antitumor drugs: hydrophobic-binding-driven bonding” (J Med Chem, 2013)
Converted amounts (≈) assume the structure as drawn.

Tests used:
[1] = Induction of w794 DNA alkylation (unknown origin) after 2 hrs by densitometric analysis relative to duocarmycin SA
Outline: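 Loss of full-length labeled DNA quantified by densitometry of remaining non-alkylated DNA. Relative alkylation efficiency corrected for the 10-fold differences in compound concentrations used.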

[2] = test system: L1210; assay: Cytotoxicity against mouse L1210 cells after 72 hrs by phosphatase assay; type: functional, cell-based; settings: L1210, 72 h
Outline: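 L1210 mouse lymphocytic leukemia cells seeded at 30,000 cells/mL in DMEM + 10% FBS, 100 μL/well, 24 h at 37 °C, 5% CO2; DMSO serial 10-fold dilutions added, six concentrations over 0–100 nM or 0–1000 nM, duplicate, 72 h.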

[3] = Solubility of the compound in water after 40 hrs; type: physicochemical; settings: for solubility: buffer, 40 h; for solubility at 40 h: water
[4] = Displacement of ethidium bromide from hairpin 5'AAAAA duplex DNA sequence (unknown origin) at 2 equivalent compound dose after 5 mins by FID assay
[5] = Displacement of ethidium bromide from hairpin 5'AAAAA duplex DNA sequence (unknown origin) at 10 equivalent compound dose after 5 mins by FID assay

COCCOCCOCCOCCOCCOc1cc2cc(C(=O)N3C[C@@H](CCl)c4c3cc(O)c3[nH]c(C(=O)OC)cc43)[nH]c2c(OCCOCCOCCOCCOCCOC)c1OCCOCCOCCOCCOCCOC
fold change (FC) [1]: 0.0002 | IC50 [2]: 370000 pM | solubility [3]: > 12000 µg/mL

COCCOCCOCCOc1cc2cc(C(=O)N3C[C@@H](CCl)c4c3cc(O)c3[nH]c(C(=O)OC)cc43)[nH]c2c(OCCOCCOCCOC)c1OCCOCCOCCOC
fold change (FC) [1]: 0.009 | IC50 [2]: 3500 pM | solubility [3]: 80000 µg/mL (≈ 87900 µM)

COC(=O)c1cc2c3c(cc(O)c2[nH]1)N(C(=O)c1cc2cc(OC)c(OC)c(OC)c2[nH]1)C[C@H]3CCl
inhibition [4]: 53% | fold change (FC) [1]: 1 | IC50 [2]: 8 pM | inhibition [5]: 97% | solubility at 40 h [3]: 460 µg/mL (≈ 895 µM)

COCCOCCOCCOc1c(OC)cc2cc(C(=O)N3C[C@@H](CCl)c4c3cc(O)c3[nH]c(C(=O)OC)cc43)[nH]c2c1OC
IC50 [2]: 70 pM

COCCOCCOCCOCCOc1c(OC)cc2cc(C(=O)N3C[C@@H](CCl)c4c3cc(O)c3[nH]c(C(=O)OC)cc43)[nH]c2c1OC
IC50 [2]: 110 pM

COCCOCCOc1c(OC)cc2cc(C(=O)N3C[C@@H](CCl)c4c3cc(O)c3[nH]c(C(=O)OC)cc43)[nH]c2c1OC
IC50 [2]: 35 pM

COCCOCCOCCOCCOc1cc2cc(C(=O)N3C[C@@H](CCl)c4c3cc(O)c3[nH]c(C(=O)OC)cc43)[nH]c2c(OCCOCCOCCOCCOC)c1OCCOCCOCCOCCOC
fold change (FC) [1]: 0.001 | IC50 [2]: 35000 pM | solubility [3]: > 19000 µg/mL

COCCOCCOc1cc2cc(C(=O)N3C[C@@H](CCl)c4c3cc(O)c3[nH]c(C(=O)OC)cc43)[nH]c2c(OCCOCCOC)c1OCCOCCOC
inhibition [4]: 0% | fold change (FC) [1]: 0.08 | IC50 [2]: 260 pM | inhibition [5]: 27% | solubility at 40 h [3]: 2000 µg/mL (≈ 2570 µM)

COCCOCCOCCOCCOCCOc1c(OC)cc2cc(C(=O)N3C[C@@H](CCl)c4c3cc(O)c3[nH]c(C(=O)OC)cc43)[nH]c2c1OC
IC50 [2]: 250 pM

COCCOc1c(OC)cc2cc(C(=O)N3C[C@@H](CCl)c4c3cc(O)c3[nH]c(C(=O)OC)cc43)[nH]c2c1OC
IC50 [2]: 18 pM

COCCOc1cc2cc(C(=O)N3C[C@@H](CCl)c4c3cc(O)c3[nH]c(C(=O)OC)cc43)[nH]c2c(OCCOC)c1OCCOC
inhibition [4]: 10% | fold change (FC) [1]: 0.9 | IC50 [2]: 37 pM | inhibition [5]: 50% | solubility at 40 h [3]: 740 µg/mL (≈ 1150 µM)
